# Measurements taken from ChEMBL document CHEMBL3407460, “Synthesis of novel thiazole-based 8,9-dihydro-7H-pyrimido[4,5-b][1,4]diazepines as potential antitumor and antifungal agents” (2015).
# Legend:
# Format in all cases: functional
# [1] = tested on: Cryptococcus neoformans; assay: Antifungal activity against Cryptococcus neoformans ATCC 32264 assessed as growth inhibition at 125 ug/ml after 48 hrs by broth microdilution method; conditions: ATCC 32264, 48 h
# How it was run: (§1)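 CLSI M27-A3 broth microdilution in RPMI-1640. Compound stocks were made in DMSO (final at most 1%) and tested at final levels of 250 to 0.98. Inoculum was 1–5 × 10^3 CFU/mL, incubated 48 h at 30 °C in a moist, dark chamber. Growth and sterility control wells were included.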
# [2] = tested on: Candida albicans; assay: Antifungal activity against Candida albicans ATCC 10231 assessed as growth inhibition at 62.5 ug/ml after 48 hrs by broth microdilution method; conditions: ATCC 10231, 48 h; how it was run: as §1
# [3] = tested on: Candida albicans; assay: Antifungal activity against Candida albicans ATCC 10231 assessed as growth inhibition at 7.81 ug/ml after 48 hrs by broth microdilution method; conditions: ATCC 10231, 48 h; how it was run: as §1
# [4] = tested on: Candida albicans; assay: Antifungal activity against Candida albicans ATCC 10231 assessed as growth inhibition at 125 ug/ml after 48 hrs by broth microdilution method; conditions: ATCC 10231, 48 h; how it was run: as §1
# [5] = tested on: Cryptococcus neoformans; assay: Antifungal activity against Cryptococcus neoformans ATCC 32264 assessed as growth inhibition at 7.81 ug/ml after 48 hrs by broth microdilution method; conditions: ATCC 32264, 48 h; how it was run: as §1
# [6] = tested on: Candida albicans; assay: Antifungal activity against Candida albicans ATCC 10231 assessed as growth inhibition at 31.25 ug/ml after 48 hrs by broth microdilution method; conditions: ATCC 10231, 48 h; how it was run: as §1
# [7] = tested on: Cryptococcus neoformans; assay: Antifungal activity against Cryptococcus neoformans ATCC 32264 assessed as growth inhibition at 31.25 ug/ml after 48 hrs by broth microdilution method; conditions: ATCC 32264, 48 h; how it was run: as §1
# [8] = tested on: Cryptococcus neoformans; assay: Antifungal activity against Cryptococcus neoformans ATCC 32264 assessed as growth inhibition at 250 ug/ml after 48 hrs by broth microdilution method; conditions: ATCC 32264, 48 h; how it was run: as §1
# [9] = tested on: Candida albicans; assay: Antifungal activity against Candida albicans ATCC 10231 assessed as growth inhibition at 250 ug/ml after 48 hrs by broth microdilution method; conditions: ATCC 10231, 48 h; how it was run: as §1
# [10] = tested on: Candida albicans; assay: Antifungal activity against Candida albicans ATCC 10231 assessed as growth inhibition at 15.62 ug/ml after 48 hrs by broth microdilution method; conditions: ATCC 10231, 48 h; how it was run: as §1
# [11] = tested on: Cryptococcus neoformans; assay: Antifungal activity against Cryptococcus neoformans ATCC 32264 assessed as growth inhibition at 3.9 ug/ml after 48 hrs by broth microdilution method; conditions: ATCC 32264, 48 h; how it was run: as §1
# [12] = tested on: Cryptococcus neoformans; assay: Antifungal activity against Cryptococcus neoformans ATCC 32264 assessed as growth inhibition at 62.5 ug/ml after 48 hrs by broth microdilution method; conditions: ATCC 32264, 48 h; how it was run: as §1
# [13] = tested on: Candida albicans; assay: Antifungal activity against Candida albicans ATCC 10231 assessed as growth inhibition at 3.9 ug/ml after 48 hrs by broth microdilution method; conditions: ATCC 10231, 48 h; how it was run: as §1
# [14] = tested on: Cryptococcus neoformans; assay: Antifungal activity against Cryptococcus neoformans ATCC 32264 assessed as growth inhibition at 15.62 ug/ml after 48 hrs by broth microdilution method; conditions: ATCC 32264, 48 h; how it was run: as §1
# [15] = tested on: Cryptococcus neoformans; assay: Antifungal activity against Cryptococcus neoformans IM 972751 clinical isolate after 48 hrs by broth microdilution method; conditions: IM 972751, 48 h, read-out: MIC100
# How it was run: (§2)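 Clinical isolates from the Malbrán Institute were grown on Sabouraud-chloramphenicol agar for 48 h at 30 °C, kept on Sabouraud-dextrose agar and subcultured every 15 days. M27-A3 RPMI-1640 microdilution used 1–5 × 10^3 CFU/mL, 48 h at 30 °C, OD405 read, triplicate. Endpoints MIC100, MIC80 and MIC50 were taken from % inhibition dose-response curves.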
# [16] = tested on: Cryptococcus neoformans; assay: Antifungal activity against Cryptococcus neoformans IM 983040 clinical isolate after 48 hrs by broth microdilution method; conditions: IM 983040, 48 h, read-out: MIC100; how it was run: as §2
# [17] = tested on: Cryptococcus neoformans; assay: Antifungal activity against Cryptococcus neoformans IM 972724 clinical isolate after 48 hrs by broth microdilution method; conditions: IM 972724, 48 h, read-out: MIC100; how it was run: as §2
# [18] = tested on: Cryptococcus neoformans; assay: Antifungal activity against Cryptococcus neoformans IM 042074 clinical isolate after 48 hrs by broth microdilution method; conditions: IM 042074, 48 h, read-out: MIC100; how it was run: as §2
# [19] = tested on: Cryptococcus neoformans; assay: Antifungal activity against Cryptococcus neoformans ATCC 32264 after 48 hrs by broth microdilution method; conditions: ATCC 32264, 48 h, read-out: MIC100
# [20] = tested on: Cryptococcus neoformans; assay: Antifungal activity against Cryptococcus neoformans IM 031631 clinical isolate after 48 hrs by broth microdilution method; conditions: IM 031631, 48 h, read-out: MIC100; how it was run: as §2
# [21] = tested on: Cryptococcus neoformans; assay: Antifungal activity against Cryptococcus neoformans IM 983036 clinical isolate after 48 hrs by broth microdilution method; conditions: IM 983036, 48 h, read-out: MIC100; how it was run: as §2
# [22] = tested on: Cryptococcus neoformans; assay: Antifungal activity against Cryptococcus neoformans IM 961951 clinical isolate after 48 hrs by broth microdilution method; conditions: IM 961951, 48 h, read-out: MIC100; how it was run: as §2
SMILES,inhibition at 125 µg/mL [1],inhibition at 62.5 µg/mL [2],inhibition at 7.81 µg/mL [3],inhibition at 125 µg/mL [4],inhibition at 7.81 µg/mL [5],inhibition at 31.25 µg/mL [6],inhibition at 31.25 µg/mL [7],inhibition at 250 µg/mL [8],inhibition at 250 µg/mL [9],inhibition at 15.62 µg/mL [10],inhibition at 3.9 µg/mL [11],inhibition at 62.5 µg/mL [12],inhibition at 3.9 µg/mL [13],inhibition at 15.62 µg/mL [14],also measured
Cc1ccc(C2=Nc3c(N)nc(N)nc3NC(c3sc(Cl)nc3Cl)C2)cc1 (stereo not given),18.3%,13.5%,0%,21.3%,0.93%,8.7%,6.47%,59.1%,55.5%,1.41%,0%,9.2%,0%,4.57%,–
COc1ccc(C2=Nc3c(N)nc(N)nc3NC(c3sc(Cl)nc3Cl)C2)cc1 (stereo not given),46.9%,23.2%,12.4%,54.6%,6.04%,21.2%,13.2%,77.1%,62.6%,15.7%,0%,23.1%,10.4%,7.79%,–
COc1cc(C2=Nc3c(N)nc(N)nc3NC(c3sc(Cl)nc3Cl)C2)cc(OC)c1OC (stereo not given),27.2%,7.26%,0%,10.5%,2.99%,9.84%,7.09%,77.5%,15%,0%,1.65%,9.28%,0%,5.52%,–
C[C@@H]1[C@H](O)[C@@H](C)/C=C/C=C/C=C/C=C/C=C/C=C/C=C/[C@H](O[C@@H]2O[C@H](C)[C@@H](O)[C@H](N)[C@@H]2O)C[C@@H]2O[C@](O)(C[C@@H](O)C[C@@H](O)[C@H](O)CC[C@@H](O)C[C@@H](O)CC(=O)O[C@H]1C)C[C@H](O)[C@H]2C(=O)O [AMPHOTERICIN B],–,–,–,–,–,–,–,–,–,–,–,–,–,–,MIC [15]: 1 µg/mL; MIC [16]: 0.25 µg/mL; MIC [17]: 0.25 µg/mL; MIC [18]: 0.12 µg/mL; MIC [19]: 0.12 µg/mL; MIC [20]: 0.12 µg/mL; MIC [21]: 0.25 µg/mL; MIC [22]: 1 µg/mL
